Source: ChEMBL document CHEMBL4251567 (Eur J Med Chem, 2018)

Columns and labels:
[1] = target: T1, Protein deacetylase HDAC6 (Homo sapiens) (UniProt Q9UBN7); experiment: Inhibition of HDAC6 in human HeLa-S3 cell lysates assessed as remaining activity at 8 x 10^-7 M preincubated for 15 mins followed by HDAC-Glo substrate addition measured after 30 to 40 mins by […] relative to control
T1 sequence (whole entry): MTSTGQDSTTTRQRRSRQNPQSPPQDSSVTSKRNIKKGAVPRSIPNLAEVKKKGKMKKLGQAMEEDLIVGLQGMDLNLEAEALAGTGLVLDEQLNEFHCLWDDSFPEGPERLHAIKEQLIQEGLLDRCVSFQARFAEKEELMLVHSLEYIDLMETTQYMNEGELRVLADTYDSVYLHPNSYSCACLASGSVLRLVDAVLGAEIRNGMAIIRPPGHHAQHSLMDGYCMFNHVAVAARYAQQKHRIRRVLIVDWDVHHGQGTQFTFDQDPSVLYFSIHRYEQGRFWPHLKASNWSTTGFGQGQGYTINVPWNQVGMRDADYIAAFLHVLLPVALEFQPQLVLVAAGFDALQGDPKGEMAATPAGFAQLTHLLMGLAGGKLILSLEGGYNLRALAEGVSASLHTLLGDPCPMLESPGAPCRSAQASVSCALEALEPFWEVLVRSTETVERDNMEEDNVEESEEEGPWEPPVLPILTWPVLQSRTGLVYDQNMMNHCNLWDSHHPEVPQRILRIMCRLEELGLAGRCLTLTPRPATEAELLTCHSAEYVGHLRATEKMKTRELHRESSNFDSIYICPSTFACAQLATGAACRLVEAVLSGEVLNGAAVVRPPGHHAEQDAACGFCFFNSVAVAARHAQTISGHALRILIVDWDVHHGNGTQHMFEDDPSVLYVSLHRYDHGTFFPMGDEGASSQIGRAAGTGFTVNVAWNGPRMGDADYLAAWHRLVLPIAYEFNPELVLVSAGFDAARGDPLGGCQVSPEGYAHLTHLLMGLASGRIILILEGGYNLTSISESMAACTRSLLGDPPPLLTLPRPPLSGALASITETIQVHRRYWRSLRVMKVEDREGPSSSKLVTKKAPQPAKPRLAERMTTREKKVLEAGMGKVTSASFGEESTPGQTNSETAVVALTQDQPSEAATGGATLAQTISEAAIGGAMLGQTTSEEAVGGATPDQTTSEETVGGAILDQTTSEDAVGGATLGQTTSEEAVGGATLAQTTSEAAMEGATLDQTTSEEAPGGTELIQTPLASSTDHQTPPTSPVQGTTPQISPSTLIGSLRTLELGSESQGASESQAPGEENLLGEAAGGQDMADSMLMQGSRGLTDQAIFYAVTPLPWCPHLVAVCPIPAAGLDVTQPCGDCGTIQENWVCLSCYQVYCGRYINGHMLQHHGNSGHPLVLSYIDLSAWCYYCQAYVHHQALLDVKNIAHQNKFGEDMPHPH
How it was run: (§1)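 HDAC6 captured on an anti-HDAC6 antibody-coated plate (2 μg/mL, pH 9.4 carbonate buffer, milk-blocked). HeLa-S3 lysate loaded at 1 mg/mL, 1 h at 4 °C, then washed. 15 min RT preincubation with inhibitor in DMSO; HDAC-Glo reagent added, luminescence read at 30-40 min. Concentrations are final. Background = no-antibody well; values are % activity versus DMSO control.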

[2] = target: T1, Protein deacetylase HDAC6 (Homo sapiens); experiment: Inhibition of HDAC6 in human HeLa-S3 cell lysates assessed as remaining activity at […] preincubated for 15 mins followed by HDAC-Glo substrate addition measured after 30 to 40 mins by […] relative to control
[3] = target: Histone deacetylase 1 (Homo sapiens) (UniProt Q13547); experiment: Inhibition of HDAC1 in human HeLa-S3 cell lysates assessed as remaining activity at […] preincubated for 15 mins followed by HDAC-Glo substrate addition measured after 30 to 40 mins by […] relative to control
Chain of Histone deacetylase 1 (Homo sapiens) (Q13547 whole entry): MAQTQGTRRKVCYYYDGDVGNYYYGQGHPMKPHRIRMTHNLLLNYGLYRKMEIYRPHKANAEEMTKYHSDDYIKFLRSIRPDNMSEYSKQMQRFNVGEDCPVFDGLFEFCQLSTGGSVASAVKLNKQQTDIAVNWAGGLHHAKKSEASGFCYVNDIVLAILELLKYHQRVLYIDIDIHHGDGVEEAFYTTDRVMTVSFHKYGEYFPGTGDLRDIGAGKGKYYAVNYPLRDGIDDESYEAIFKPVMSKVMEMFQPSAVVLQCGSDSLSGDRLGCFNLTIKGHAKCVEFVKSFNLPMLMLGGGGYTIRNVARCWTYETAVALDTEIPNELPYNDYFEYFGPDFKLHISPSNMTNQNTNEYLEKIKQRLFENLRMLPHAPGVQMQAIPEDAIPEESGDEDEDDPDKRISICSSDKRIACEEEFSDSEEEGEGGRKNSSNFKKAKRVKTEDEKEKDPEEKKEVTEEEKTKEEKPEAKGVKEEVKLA

[4] = target: Histone deacetylase 3 (Homo sapiens) (UniProt O15379); experiment: Inhibition of HDAC3 in human HeLa-S3 cell lysates assessed as remaining activity at […] preincubated for 15 mins followed by HDAC-Glo substrate addition measured after 30 to 40 mins by […] relative to control
Chain of Histone deacetylase 3 (Homo sapiens) (O15379 whole entry): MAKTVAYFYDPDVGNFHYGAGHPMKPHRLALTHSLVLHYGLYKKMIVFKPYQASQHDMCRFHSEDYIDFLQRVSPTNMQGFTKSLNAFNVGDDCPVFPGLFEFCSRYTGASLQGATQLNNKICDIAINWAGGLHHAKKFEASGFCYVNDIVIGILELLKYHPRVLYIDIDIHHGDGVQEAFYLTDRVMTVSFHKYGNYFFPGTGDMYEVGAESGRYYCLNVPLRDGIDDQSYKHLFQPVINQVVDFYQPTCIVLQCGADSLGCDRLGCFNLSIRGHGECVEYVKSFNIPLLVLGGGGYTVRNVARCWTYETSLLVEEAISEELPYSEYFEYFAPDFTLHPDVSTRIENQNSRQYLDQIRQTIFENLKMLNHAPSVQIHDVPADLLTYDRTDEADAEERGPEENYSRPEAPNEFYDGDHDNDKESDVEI

[5] = target: Histone deacetylase 1 (Homo sapiens) (UniProt Q13547); experiment: Inhibition of HDAC1 in human HeLa-S3 cell lysates assessed as remaining activity at 4 x 10^-6 M preincubated for 15 mins followed by HDAC-Glo substrate addition measured after 30 to 40 mins by […] relative to control
How it was run: (§2)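 HDAC1 was captured from HeLa-S3 lysate (100 μg/mL) onto wells precoated with anti-HDAC1 antibody (10 μg/mL, carbonate buffer pH 9.4) and milk-blocked, 1 h at 4 °C, then washed. Inhibitor in DMSO was added in HDAC-Glo buffer for 15 min at room temperature. HDAC-Glo reagent was added and luminescence read after 30-40 min. Concentrations are final. No-antibody background subtracted; % of DMSO control.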

[6] = target: Histone deacetylase (Homo sapiens) (UniProt Q13547+O15379+Q9UBN7+Q92769+Q9UQL6+Q8WUI4+Q9BY41+Q96DB2+P56524+Q9UKV0+Q969S8); experiment: Inhibition of HDAC in human HeLa-S3 cell lysates assessed as residual activity at 4.8 x 10^-5 M preincubated for 15 mins followed by HDAC-Glo substrate addition measured after 35 mins by […] relative to control; assay type: protein assay
[7] = target: T1, Protein deacetylase HDAC6 (Homo sapiens); experiment: Inhibition of HDAC6 in human HeLa-S3 cell lysates assessed as remaining activity at 1.25 uM preincubated for 15 mins followed by HDAC-Glo substrate addition measured after 30 to 40 mins by […] relative to control; how it was run: as §1
[8] = target: Histone deacetylase 1 (Homo sapiens) (UniProt Q13547); experiment: Inhibition of HDAC1 in human HeLa-S3 cell lysates assessed as remaining activity at 1.25 uM preincubated for 15 mins followed by HDAC-Glo substrate addition measured after 30 to 40 mins by […] relative to control; how it was run: as §2

`O=C(CC[C@H](CCCC(=O)Nc1ccccc1)Cc1ccccc1)NO` gave an Activity [1] of 16%.
With `CCC(CCCC(=O)Nc1ccccc1)CCC(=O)NO` (stereo not drawn) the Activity [2] was 18%, the Activity [3] was 91% and the Activity [4] was 71%. For the same compound, the Activity [5] was 58% and the Activity [6] was 12%.
`CCCCCCC(CCCC(=O)Nc1ccccc1)CCC(=O)NO` (stereo not drawn) gave an Activity [7] of 21% and an Activity [8] of 97%.
